Experimental data of several laboratories.
Each line is one published result; the experiments were not run side by side. pEC50, pIC50: −log10 of the molar value.
Observed: cell growth or viability

c1cc(Nc2nccc(NC3CCCCC3)n2)cc(-c2ncco2)c1  pEC50 (BJ; ATP luminescence; 72 h): < 4.35
C=CC(=O)N1CCC[C@@H](n2nc(-c3ccc(Oc4ccccc4)cc3)c3c(N)ncnc32)C1  GI50 (UPN1; ATP luminescence; 72 h): 4.87 µM
COc1ccc(-c2ccc(-c3ccc(C(=N)N)nc3)s2)cc1  GI50 (ACHN): 1.84 µM
Cc1cc(Cl)c(Cl)cc1NC(=O)c1ccc(N2CCNCC2)nc1  pEC50 (BJ; ATP luminescence): < 4.62
COc1cc(-c2ccc(-c3ccc(C(=N)N)nc3)s2)cc(OC)c1OC  GI50 (OVCAR-3; SRB): 2.6 µM
CC(C)Nc1ccnc(Nc2cccc(-c3cccnc3)c2)n1  pEC50 (BJ; ATP luminescence; 72 h): < 4.77
Oc1ccc(Nc2nc(-c3ccc(Cl)cc3)cs2)cc1  pIC50 (1205Lu; MTS; 48 h): 4.06
C[C@]12CC[C@@H]3c4ccc(O)cc4CC[C@H]3[C@@H]1CC[C@@H]2O  EC90 (OVCAR-3; ATP luminescence; 72 h): 76.1 µM
CC(=O)c1c(C)c2cnc(Nc3ccc(N4CCNCC4)cn3)nc2n(C2CCCC2)c1=O  GI50 (MDA-MB-157; resazurin): > 5 µM
COC(=O)[C@H](C)Nc1ccnc(Nc2cccc(-c3cccnc3)c2)n1  pEC50 (BJ; ATP luminescence; 72 h): < 5.10
CN(C)C/C=C/C(=O)Nc1cc2c(Nc3ccc(F)c(Cl)c3)ncnc2cc1O[C@H]1CCOC1  viability (KB-C2; ATP luminescence; 3 µM, 12 days, 3D culture): 67.7%
CC#CC(=O)N1CC[C@@H](n2cc(-c3ccc(Oc4c(F)cccc4F)cc3)c3c(N)n[nH]c(=O)c32)C1  GI50 (UPN1; ATP luminescence; 72 h): 2.21 µM
CCNc1ccnc(Nc2cccc(-c3cccnc3)c2)n1  pEC50 (BJ; ATP luminescence; 72 h): < 4.68
O=C(Nc1cncc(-c2nc3ccccc3s2)c1)c1cc([N+](=O)[O-])c(N2CCNCC2)cc1Cl  pEC50 (BJ; ATP luminescence): < 4.82
